Test results taken from ChEMBL document CHEMBL1795273, “Curcumin analogues as possible anti-proliferative & anti-inflammatory agents” (Eur J Med Chem, 2011).
The source made the active and inactive calls. The rule behind the calls is not given here.

Key:
SF-268 [1] = assay: Antiproliferative activity against human SF268 cells after 48 hrs by sulforhodamine B assay; format: functional; details: SF-268, 48 h
In short: (§1)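 Cells grown in RPMI 1640 with 5% heat-inactivated FCS, 2 mM L-glutamine and antibiotics at 37 °C, 5% CO2; viability >95% by trypan blue. Seeded at 5.000-7.500 cells/well and preincubated 24 h. Compound in DMSO added at 10-fold dilutions (100 to 0.01 µM) for 48 h. TCA fixation, SRB staining, absorbance at 530 nm. GI50, TGI and LC50 derived. Three independent experiments, each in triplicate.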

[2] = Inhibition of soybean 5LOX assessed as conversion of sodium linoleate to 13-[…] acid; set-up: species or system Glycine max
In short: (§2)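 Soybean lipoxygenase (1/9 × 10^-4 w/v in saline) incubated at room temperature with compound in DMSO and 0.1 mM sodium linoleate. Formation of 13-hydroperoxylinoleic acid followed at 234 nm. NDGA reference inhibitor. At least triplicate.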

[3] = Lipophilicity, RM of the compound assessed by RPTLC; format: physicochemical
In short: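 Determined by reverse-phase TLC with plates developed in mobile-phase-saturated closed tanks at 24 °C and spots detected under UV. RM = log[(1/Rf) − 1], from 10 individual Rf measurements.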

NCI-H460 [4] = assay: Antiproliferative activity against human NCI-H460 cells after 48 hrs by sulforhodamine B assay; format: functional; details: NCI-H460, 48 h; in short: as §1
Rattus norvegicus [5] = assay: Toxicity in Fischer-344 rat assessed as ulcerogenicity at 0.2 mmol/kg, ip; format: organism-based; details: in vivo
NCI-H460 [6] = assay: Cytotoxicity against human NCI-H460 cells after 48 hrs by sulforhodamine B assay; format: cell-based; details: nci-h460, 48 h
In short: (§3)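 Cells grown in RPMI 1640 with 5% heat-inactivated FCS, 2 mM L-glutamine and antibiotics, 37 °C, 5% CO2; viability >95% by trypan blue. Seeded 5.000-7.500 cells/well and preincubated 24 h. Compounds in DMSO added at 10-fold dilutions (100 to 0.01 µM) for 48 h. Fixed with cold TCA, SRB-stained, absorbance read at 530 nm. GI50, TGI and LC50 derived from three independent experiments, each in triplicate.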

[7] = Therapeutic index, ratio of LC50 for human SF268 cells to GI50 for human SF268 cells; format: cell-based, SF-268; details: read-out: TI
In short: (§4)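 Index is LC50/GI50 from the 48 h SRB growth assay (100–0.01 µM, 10-fold dilutions). Where LC50 exceeded 100 µM, the highest concentration tested, it was taken as 100 µM.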

[8] = target: Aldo-keto reductase family 1 member B1 (Rattus norvegicus) (UniProt P07943); assay: Inhibition of ALR2 in Fischer-344 rat lens at 100 uM; format: tissue-based; details: Lens of camera-type eye
In short: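 Enzyme partially purified from lenses of Fischer-344 rats of both sexes. Lenses homogenized in cold water, spun at 10000 g, 0-4 °C, 15 min; supernatant precipitated at 40% ammonium sulphate saturation and spun again. Compound in 10% aqueous DMSO, tested at 100 µM. D,L-glyceraldehyde substrate; NADPH consumption read at 340 nm. At least triplicate.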

MCF7 [9] = assay: Antiproliferative activity against human MCF7 cells after 48 hrs by sulforhodamine B assay; format: functional; details: MCF7, 48 h; in short: as §1
MCF7 [10] = assay: Cytotoxicity against human MCF7 cells after 48 hrs by sulforhodamine B assay; format: cell-based; details: mcf7, 48 h; in short: as §3
Rattus norvegicus [11] = assay: Antiinflammatory activity in carrageenan-induced Fischer-344 rat paw oedema at 0.01 mmol/kg, ip after 3.5 hrs; format: functional; details: for inhibition in vivo at 10 µmol/kg: Fischer-344, ip
In short: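 Fischer-344 rats (150–200g), both sexes, pregnant females excluded, 6–15 per group. Oedema induced in right hind paw by intradermal 0.1 mL 2% carrageenin in water. Compound given ip with the carrageenin, dissolved in water (HCl salt) or suspended with Tween 80 (bases). Euthanized at 3.5 h. Injected minus uninjected paw weight compared with water-treated controls as % inhibition. Mean of two experiments.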

SF-268 [12] = assay: Cytotoxicity against human SF268 cells after 48 hrs by sulforhodamine B assay; format: cell-based; details: sf-268, 48 h; in short: as §3
[13] = Therapeutic index, ratio of LC50 for human MCF7 cells to GI50 for human MCF7 cells; format: cell-based; details: read-out: TI; in short: as §4
Glycine max = assay: Inhibition of soybean 5LOX assessed as conversion of sodium linoleate to 13-[…] acid at 100 uM; in short: as §2
[14] = Therapeutic index, ratio of LC50 for human NCI-H460 cells to GI50 for human NCI-H460 cells; format: cell-based; details: read-out: TI; in short: as §4

Row | Compound | GI50 (SF-268 [1]) [µM] | TGI (SF-268 [1]) [µM] | IC50 [2] [µM] | Rm [3] | GI50 (NCI-H460 [4]) [µM] | TGI (NCI-H460 [4]) [µM] | Activity (Rattus norvegicus [5]) | LC50 (NCI-H460 [6]) [µM] | selectivity ratio [7] | inhibition [8] | GI50 (MCF7 [9]) [µM] | TGI (MCF7 [9]) [µM] | LC50 (MCF7 [10]) [µM] | inhibition (Rattus norvegicus [11]) | LC50 (SF-268 [12]) [µM] | selectivity ratio [13] | inhibition (Glycine max) | inhibition in vivo at 10 µmol/kg (Rattus norvegicus [11]) [%] | selectivity ratio [14]
1 | O=C1/C(=C/c2cccs2)CNC/C1=C\c1cccs1 | 98.8 | > 100 | 330 | 0.176 | > 100 | > 100 | Non-toxic | > 100 | 1 | 45.5% | > 100 | > 100 | > 100 | inactive | > 100 | – | – | – | –
2 | O=C1/C(=C/c2ccc(OCc3ccc(Br)cc3)cc2)CNC/C1=C\c1ccc(OCc2ccc(Br)cc2)cc1 | > 100 | > 100 | – | 0.076 | > 100 | > 100 | Non-toxic | > 100 | – | inactive | 49.9 | 96.8 | > 100 | – | > 100 | 2 | 18% | 49 | –
3 | O=C1/C(=C/c2ccc3[nH]ccc3c2)CNC/C1=C\c1ccc2[nH]ccc2c1 | > 100 | > 100 | 410 | 0.166 | > 100 | > 100 | Non-toxic | > 100 | – | inactive | 69.5 | > 100 | > 100 | – | > 100 | 1.4 | – | 36 | –
4 | COc1cc(/C=C/C(=O)CC(=O)/C=C/c2ccc(O)c(OC)c2)ccc1O [CURCUMIN] | 5.1 | 9.2 | – | – | 16.7 | 50.1 | – | 83.4 | 11.9 | 12% | 4.7 | 8.3 | 67.2 | – | 61 | 14.2 | 38% | – | 5
5 | Cc1ccsc1/C=C1\CNC/C(=C\c2sccc2C)C1=O | 53.8 | > 100 | – | -0.03 | 73.2 | > 100 | Non-toxic | > 100 | 1.9 | 56% | 63 | > 100 | > 100 | – | > 100 | 1.6 | inactive | 27 | 1.4
6 | Cc1ccc(/C=C2\CNC/C(=C\c3ccc(C)s3)C2=O)s1 | 65.2 | > 100 | – | 0.031 | 99.3 | > 100 | Non-toxic | > 100 | 1.5 | inactive | 80.7 | > 100 | > 100 | – | > 100 | 1.2 | inactive | 62 | 1
7 | O=C1/C(=C/c2c[nH]cn2)CNC/C1=C\c1c[nH]cn1 | > 100 | > 100 | – | -0.552 | > 100 | > 100 | Non-toxic | > 100 | – | inactive | > 100 | > 100 | > 100 | – | > 100 | – | 36% | 11.5 | –
8 | O=C1/C(=C/c2c[nH]c3ccccc23)CNC/C1=C\c1c[nH]c2ccccc12 | 3.3 | 5.7 | 280 | 0.597 | 3.5 | 6.1 | Non-toxic | 8.7 | 2.5 | 27.8% | 3.7 | 6 | 8.2 | – | 8.2 | 2.2 | – | 33 | 2.4
9 | O=C1/C(=C/c2ccccc2)CNC/C1=C\c1ccccc1 | 0.9 | 4.7 | – | 0.135 | 2 | 6.1 | Non-toxic | 10.3 | 10 | 49% | 0.8 | 4.1 | 9 | – | 9.1 | 11.6 | 8% | 43 | 5.2
10 | COc1ccc2c(c1)c(CC(=O)O)c(C)n2C(=O)c1ccc(Cl)cc1 [INDOMETHACIN] | – | – | – | – | – | – | – | – | – | – | – | – | – | – | – | – | – | 47 | –
